Measured values collected from several papers.

Compound	tested on	test	system	conditions	measurement	result
CCCOc1ccc(/C=C/c2cc(OC)cc(OC)c2-c2cnnn2C(=O)NCCc2ccccc2)cc1	RAW264.7	NO release, inhibitor, Griess	–	10 µM, LPS-stimulated	inhibition	69.3%
N#Cc1c(-c2ccc(Cl)cc2Cl)c(C(N)=S)c(N)n(N)c1=O	Enterobacter cloacae	microbial growth, well diffusion	ATCC23355	500 µg/mL	inhibition zone	18 mm
CN(Cc1ccc(C2(C(F)(F)F)CC2)cc1)Cc1cccc2ccccc12	Trichophyton mentagrophytes	microbial growth, disc diffusion	ATCC18748	0.512 µg/mL, 72 h	inhibition zone	≥ 55 mm
C#CCOc1ccc(/C=C/c2cc(OC)cc(OC)c2-c2cnnn2C(=O)NCC)cc1	RAW264.7	NO release, inhibitor, Griess	–	10 µM, LPS-stimulated	inhibition	71.3%
C=CC(=O)NC1CCN(c2ncc3ncnc(Nc4ccc(Oc5ccc6c(c5)ncn6C)c(C)c4)c3n2)CC1	COR-L279	cell growth or viability	–	–	EC50	7.54 nM
Cc1ccc(-c2cc(C(F)(F)F)nn2-c2ccc(S(N)(=O)=O)cc2)cc1	RAW264.7	NO release, inhibitor, Griess	–	10 µM, LPS-stimulated	inhibition	35.2%
COc1cccc2c1C(=O)c1c(O)c3c(c(O)c1C2=O)C[C@@](O)(C(=O)CO)C[C@@H]3O[C@H]1C[C@H](N)[C@H](O)[C@H](C)O1	NCI-H1299	cell growth or viability, MTT	–	2.5 µM	inhibition	95.7%
Cn1cc2c3c1C(=O)C(NCCc1ccc(O)cc1)=CC3=[N+](C)CC2	Babesia divergens	parasite growth, SYBR Green	–	60 h, blood stage	IC50	12.2 nM
O=C1CC[C@@H](COc2ccc(C(=O)C(Cl)Cl)cc2[N+](=O)[O-])N1	NCI-H1299	cell growth or viability, MTT	–	2.5 µM	inhibition	94.7%
CN(Cc1ccc(C(C)(C)C)cc1)Cc1cccc2ccccc12	Trichophyton mentagrophytes	microbial growth, disc diffusion	ATCC18748	0.004 µg/mL, 72 h	inhibition zone	34 mm
C#CCOc1ccc(/C=C/c2cc(OC)cc(OC)c2-c2cnnn2C(=O)NCCc2ccccc2)cc1	RAW264.7	NO release, inhibitor, Griess	–	10 µM, LPS-stimulated	inhibition	50.4%
O=C(c1ccccc1)c1ccc(Oc2ccc(C(=O)C(Cl)Cl)cc2[N+](=O)[O-])cc1	NCI-H1299	cell growth or viability, MTT	–	2.5 µM	inhibition	85.3%
